Data from ChEMBL document CHEMBL1811765, “Synthesis, biological evaluation, and molecular modeling of cinnamic acyl sulfonamide derivatives as novel antitubulin agents” (Bioorg Med Chem, 2011).
Values after ≈ are worked out from the molar mass of the structure shown.

Columns and labels:
[1] = Inhibition of bovine brain tubulin polymerization after 20 mins by turbidimetric analysis; design: species or system Bos taurus
How it was run: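 Tubulin at 10 µM in glutamate buffer was preincubated with varying compound concentrations at 30 °C, then cooled to 0 °C. GTP was added, the mix moved to 0 °C cuvettes and warmed to 30 °C, and assembly was followed turbidimetrically.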

[2] = tested on: B16-F10; assay: Antiproliferative activity against mouse B16F10 cells after 48 hrs by MTT based ELISA assay; assay type: functional, cell-based; settings: B16-F10, 48 h
How it was run: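 B16-F10 cells grown to log phase in RPMI 1640 with 10% FBS, seeded at 2 × 10⁴ cells/mL and incubated 24 h at 37 °C, 5% CO₂ before treatment. Read-out was absorbance at 570 nm after an overnight incubation at 37 °C. Three replicate wells per concentration, each assay run at least three times. IC50 reported.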

[3] = tested on: B16-F10; assay: Cell cycle arrest in mouse B16F10 cells assessed as accumulation at G0/G1 phase at 1 ug/ml after 24 hrs by flow cytometry analysis (reference value: 48.57%); assay type: functional
[4] = tested on: B16-F10; assay: Cell cycle arrest in mouse B16F10 cells assessed as accumulation at G2/M phase at 1 ug/ml after 24 hrs by flow cytometry analysis (reference value: 17.03%); assay type: functional
[5] = tested on: B16-F10; assay: Cell cycle arrest in mouse B16F10 cells assessed as accumulation at G0/G1 phase at 5 ug/ml after 24 hrs by flow cytometry analysis (reference value: 48.57%); assay type: functional
[6] = tested on: B16-F10; assay: Cell cycle arrest in mouse B16F10 cells assessed as accumulation at S phase at 5 ug/ml after 24 hrs by flow cytometry analysis (reference value: 9.40%); assay type: functional
[7] = tested on: B16-F10; assay: Cell cycle arrest in mouse B16F10 cells assessed as accumulation at S phase at 1 ug/ml after 24 hrs by flow cytometry analysis (reference value: 9.40%); assay type: functional
[8] = tested on: B16-F10; assay: Cell cycle arrest in mouse B16F10 cells assessed as accumulation at G2/M phase at 5 ug/ml after 24 hrs by flow cytometry analysis (reference value: 17.03%); assay type: functional

| IC50 [1] [µg/mL] | IC50 [2] [µg/mL] | Compound | further results |
| --- | --- | --- | --- |
| 14.8 (≈ 46 µM) | 2.2 (≈ 6.84 µM) | O=C(/C=C/c1ccccc1)NS(=O)(=O)c1ccc(Cl)cc1 | – |
| 53 (≈ 119 µM) | 5.1 (≈ 11.5 µM) | O=C(/C=C/c1ccc(Br)cc1)NS(=O)(=O)c1ccc(Br)cc1 | – |
| 37 (≈ 129 µM) | 3.5 (≈ 12.2 µM) | O=C(/C=C/c1ccccc1)NS(=O)(=O)c1ccccc1 | – |
| 63 (≈ 172 µM) | 3.9 (≈ 10.6 µM) | O=C(/C=C/c1ccccc1)NS(=O)(=O)c1ccc(Br)cc1 | – |
| 160 (≈ 504 µM) | 13.2 (≈ 41.6 µM) | COc1ccc(/C=C/C(=O)NS(=O)(=O)c2ccccc2)cc1 | – |
| 74 (≈ 202 µM) | 3.9 (≈ 10.6 µM) | O=C(/C=C/c1ccc(Br)cc1)NS(=O)(=O)c1ccccc1 | – |
| 3.8 (≈ 9.89 µM) | 1.2 (≈ 3.12 µM) | O=C(/C=C/c1ccc(Br)cc1)NS(=O)(=O)c1ccc(F)cc1 | – |
| 152 (≈ 504 µM) | 13.8 (≈ 45.8 µM) | Cc1ccc(S(=O)(=O)NC(=O)/C=C/c2ccccc2)cc1 | – |
| 26 (≈ 78.7 µM) | 2.3 (≈ 6.96 µM) | CN(C)c1ccc(/C=C/C(=O)NS(=O)(=O)c2ccccc2)cc1 | – |
| 50 (≈ 150 µM) | 4.8 (≈ 14.4 µM) | O=C(/C=C/c1ccc([N+](=O)[O-])cc1)NS(=O)(=O)c1ccccc1 | – |
| 14.7 (≈ 38.3 µM) | 2.8 (≈ 7.29 µM) | O=C(/C=C/c1ccc(F)cc1)NS(=O)(=O)c1ccc(Br)cc1 | – |
| 10.8 (≈ 27 µM) | 2.8 (≈ 6.99 µM) | O=C(/C=C/c1ccc(Cl)cc1)NS(=O)(=O)c1ccc(Br)cc1 | – |
| 55 (≈ 137 µM) | 5.2 (≈ 13 µM) | O=C(/C=C/c1ccc(Br)cc1)NS(=O)(=O)c1ccc(Cl)cc1 | – |
| 4.5 (≈ 14.7 µM) | 2.1 (≈ 6.88 µM) | O=C(/C=C/c1ccc(F)cc1)NS(=O)(=O)c1ccccc1 | – |
| 15.3 (≈ 47.5 µM) | 2.2 (≈ 6.84 µM) | O=C(/C=C/c1ccc(Cl)cc1)NS(=O)(=O)c1ccccc1 | – |
| 4.5 (≈ 14.7 µM) | 2.1 (≈ 6.88 µM) | O=C(/C=C/c1ccccc1)NS(=O)(=O)c1ccc(F)cc1 | – |
| 137 (≈ 360 µM) | 12.1 (≈ 31.8 µM) | Cc1ccc(S(=O)(=O)NC(=O)/C=C/c2ccc(Br)cc2)cc1 | – |

Second part, the compound before the results:

| Compound | IC50 [1] [µg/mL] | IC50 [2] [µg/mL] | further results |
| --- | --- | --- | --- |
| O=C(/C=C/c1ccc(Cl)cc1)NS(=O)(=O)c1ccc(F)cc1 | 8.9 (≈ 26.2 µM) | 2 (≈ 5.89 µM) | – |
| COc1ccc(/C=C/C(=O)NS(=O)(=O)c2ccc(Cl)cc2)cc1 | 52 (≈ 148 µM) | 5.3 (≈ 15.1 µM) | – |
| Cc1ccc(S(=O)(=O)NC(=O)/C=C/c2ccc([N+](=O)[O-])cc2)cc1 | 151 (≈ 436 µM) | 13.5 (≈ 39 µM) | – |
| CN(C)c1ccc(/C=C/C(=O)NS(=O)(=O)c2ccc(Cl)cc2)cc1 | 14 (≈ 38.4 µM) | 2.8 (≈ 7.67 µM) | – |
| Cc1ccc(S(=O)(=O)NC(=O)/C=C/c2ccc(F)cc2)cc1 | 40 (≈ 125 µM) | 4.8 (≈ 15 µM) | – |
| O=C(/C=C/c1ccc(Cl)cc1)NS(=O)(=O)c1ccc(Cl)cc1 | 9.3 (≈ 26.1 µM) | 2.5 (≈ 7.02 µM) | – |
| O=C(/C=C/c1ccc([N+](=O)[O-])cc1)NS(=O)(=O)c1ccc(Cl)cc1 | 134 (≈ 365 µM) | 13.7 (≈ 37.4 µM) | – |
| COc1ccc(/C=C/C(=O)NS(=O)(=O)c2ccc(C)cc2)cc1 | 146 (≈ 441 µM) | 12.2 (≈ 36.8 µM) | – |
| Cc1ccc(S(=O)(=O)NC(=O)/C=C/c2ccc(N(C)C)cc2)cc1 | 37 (≈ 107 µM) | 4.3 (≈ 12.5 µM) | – |
| O=C(/C=C/c1ccc([N+](=O)[O-])cc1)NS(=O)(=O)c1ccc(Br)cc1 | 163 (≈ 396 µM) | 13.9 (≈ 33.8 µM) | – |
| CN(C)c1ccc(/C=C/C(=O)NS(=O)(=O)c2ccc(F)cc2)cc1 | 10 (≈ 28.7 µM) | 2.3 (≈ 6.6 µM) | – |
| O=C(/C=C/c1ccc(F)cc1)NS(=O)(=O)c1ccc(F)cc1 | 2.4 (≈ 7.42 µM) | 0.8 (≈ 2.47 µM) | Activity [3]: 26.7%; Activity [4]: 30.21%; Activity [5]: 5.65%; Activity [6]: 4.22%; Activity [7]: 9.08%; Activity [8]: 49% |
| O=C(/C=C/c1ccccc1[N+](=O)[O-])NS(=O)(=O)c1ccc(Br)cc1 | 134 (≈ 326 µM) | 12.6 (≈ 30.6 µM) | – |
| COc1ccc(/C=C/C(=O)NS(=O)(=O)c2ccc(Br)cc2)cc1 | 53 (≈ 134 µM) | 5.8 (≈ 14.6 µM) | – |
| O=C(/C=C/c1ccccc1[N+](=O)[O-])NS(=O)(=O)c1ccc(F)cc1 | 69 (≈ 197 µM) | 6 (≈ 17.1 µM) | – |
| CN(C)c1ccc(/C=C/C(=O)NS(=O)(=O)c2ccc(Br)cc2)cc1 | 34 (≈ 83.1 µM) | 4.2 (≈ 10.3 µM) | – |
| O=C(/C=C/c1ccc([N+](=O)[O-])cc1)NS(=O)(=O)c1ccc(F)cc1 | 6.3 (≈ 18 µM) | 2.2 (≈ 6.28 µM) | – |
| Cc1ccc(S(=O)(=O)NC(=O)/C=C/c2ccc(Cl)cc2)cc1 | 30 (≈ 89.3 µM) | 4.6 (≈ 13.7 µM) | – |
| COc1ccc(/C=C\c2cc(OC)c(OC)c(OC)c2)cc1O [COMBRETASTATIN A4] | 0.7 (≈ 2.21 µM) | – | – |
| COc1ccc(/C=C/C(=O)NS(=O)(=O)c2ccc(F)cc2)cc1 | 45 (≈ 134 µM) | 5.1 (≈ 15.2 µM) | – |
| O=C(/C=C/c1ccccc1[N+](=O)[O-])NS(=O)(=O)c1ccccc1 | 74 (≈ 223 µM) | 6 (≈ 18.1 µM) | – |
| Cc1ccc(S(=O)(=O)NC(=O)/C=C/c2ccccc2[N+](=O)[O-])cc1 | 102 (≈ 294 µM) | 10.3 (≈ 29.7 µM) | – |
| O=C(/C=C/c1ccccc1[N+](=O)[O-])NS(=O)(=O)c1ccc(Cl)cc1 | 78 (≈ 213 µM) | 6.6 (≈ 18 µM) | – |
| COc1cc2c(c(OC)c1OC)-c1ccc(OC)c(=O)cc1[C@@H](NC(C)=O)CC2 [COLCHICINE] | – | – | Activity [3]: 1.58%; Activity [4]: 61.11%; Activity [7]: 1.3% |
| O=C(/C=C/c1ccc(F)cc1)NS(=O)(=O)c1ccc(Cl)cc1 | 4.5 (≈ 13.2 µM) | 2.6 (≈ 7.65 µM) | – |
